Experimental data reported in ChEMBL document CHEMBL2311288, “Discovery of liver-targeted inhibitors of stearoyl-CoA desaturase (SCD1)” (Bioorg Med Chem Lett, 2013).

How the values were obtained:
[1] = molecular target: T1, Acyl-CoA desaturase 1 (Rattus norvegicus, UniProt P07308); assay: Inhibition of rat SCD1 by rat microsomal assay
T1 sequence (P07308 whole entry): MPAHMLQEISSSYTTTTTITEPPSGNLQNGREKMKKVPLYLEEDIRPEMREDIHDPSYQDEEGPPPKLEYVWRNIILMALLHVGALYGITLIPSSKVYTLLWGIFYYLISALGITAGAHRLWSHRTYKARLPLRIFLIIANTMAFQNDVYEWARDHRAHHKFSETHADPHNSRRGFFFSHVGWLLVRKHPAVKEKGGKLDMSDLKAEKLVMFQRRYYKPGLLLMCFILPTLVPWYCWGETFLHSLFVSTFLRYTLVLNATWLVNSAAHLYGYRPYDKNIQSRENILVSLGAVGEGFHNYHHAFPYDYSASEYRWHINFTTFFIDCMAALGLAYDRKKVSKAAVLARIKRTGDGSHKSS
How it was run: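 Microsomal desaturase activity was measured in 100 mM Tris HCl pH 7.3 with 2 mM NADH and [9,10-3H]stearoyl-CoA for 15 min at room temperature. The reaction was stopped on ice with trichloroacetic acid, then passed through activated charcoal, and tritium in the filtrate was counted. Compounds were tested in 2% DMSO final. Percent inhibition = (total−sample)/(total−blank)×100, with the blank set by 10⁻⁴ M of a standard inhibitor.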

[2] = Drug level in liver in rat at 10 mg/kg measured after 6 hrs; assay type: ADME, organism-based; design: dose 10 mg/kg; settings: read-out: Drug uptake
How it was run: (§1)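 Rats were given a single 10 mg/kg dose. Plasma exposure (AUC, Cmax) was determined, and drug concentrations in plasma, brain and liver were measured at 6 h post-dose. The liver/plasma ratio was taken from the 6 h levels.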

[3] = Ratio of drug level in liver to plasma of rat at 10 mg/kg measured after 6 hrs; assay type: ADME, organism-based; design: dose 10 mg/kg; how it was run: as §1
[4] = Cmax in rat at 10 mg/kg; assay type: ADME, organism-based; design: dose 10 mg/kg; settings: in vivo; how it was run: as §1
[5] = Plasma concentration in rat at 10 mg/kg measured after 6 hrs; assay type: ADME, organism-based; design: dose 10 mg/kg; how it was run: as §1
[6] = tested on: Rattus norvegicus; assay: AUC in rat at 10 mg/kg; assay type: ADME, organism-based, Plasma; design: dose 10 mg/kg; settings: in vivo; how it was run: as §1

SMILES | IC50 [1] [nM] | concentration at 6 h [2] [ng/g] | Kp at 6 h [3] | Cmax [4] [ng/g] | concentration at 6 h [5] [ng/g] | AUC [6] [ng·h/g]
Fc1cccc2c1CCC1(CCN(c3ccc(-c4nnc(Cc5cccnc5)o4)nn3)CC1)O2 | 2 | – | – | – | – | –
Cc1c(C(=O)Nc2ccn(C)n2)ncn1Cc1cccc(C(F)(F)F)c1 | 11.7 | – | – | – | – | –
N#Cc1cnc(N2CCC3(CC2)CCN(Cc2cccc(C(F)(F)F)c2)c2ccccc2O3)s1 | 1 | 1510 | 20 | 105 | 72 | 383
CNC(=O)c1cnc(N2CCC3(CC2)CCN(Cc2cccc(C(F)(F)F)c2)c2ccccc2O3)s1 | 3 | – | – | – | – | 0
CNC(=O)c1cnc(N2CCC3(CC2)CCN(Cc2ccc(C(C)(C)C)cc2)c2ccccc2O3)s1 | 4 | – | – | – | – | –
NC(=O)c1cnc(N2CCC3(CC2)CCN(Cc2cccc(C(F)(F)F)c2)c2ccccc2O3)s1 | 3 | < 10 | – | 45 | – | 58
O=C(O)c1ccc(N2CCC3(CC2)CCN(Cc2cccc(C(F)(F)F)c2)c2ccccc2O3)nn1 | 4700 | – | – | – | – | –
NC(=O)c1ccc(N2CCC3(CC2)CCN(Cc2cccc(C(F)(F)F)c2)c2ccccc2O3)nn1 | 10 | – | – | – | – | –
CCCNC(=O)c1ccc(N2CCC3(CC2)CCN(Cc2cccc(C(F)(F)F)c2)c2ccccc2O3)nn1 | 130 | – | – | – | – | –
O=C(NCCC1CC1)c1cnc(N2CCC3(CC2)CCN(Cc2cccc(C(F)(F)F)c2)c2ccccc2O3)s1 | 930 | – | – | – | – | –
O=C(NCCC1CC1)c1ccc(N2CCC3(CC2)CCN(Cc2cccc(C(F)(F)F)c2)c2ccccc2O3)cc1 | 2200 | – | – | – | – | –
O=C(NCCC1CC1)c1ccc(N2CCC3(CC2)CCN(Cc2cccc(C(F)(F)F)c2)c2ccccc2O3)nc1 | 12 | < 10 | – | 45 | – | 23
O=C(NCCC1CC1)c1ccc(N2CCC3(CC2)CCN(Cc2cccc(C(F)(F)F)c2)c2ccccc2O3)nn1 | 4 | < 10 | – | 209 | – | 105
CC(C)(C)c1ccc(CN2CCC3(CCN(c4ccc(C(=O)NCCC5CC5)nn4)CC3)Oc3ccccc32)cc1 | 40 | – | – | – | – | –
CC(C)(C)c1ccc(CC(=O)N2CCC3(CC2)CCN(CC#N)c2ccccc2O3)cc1 | 440 | – | – | – | – | –
CC(C)(C)c1ccc(CN2CCC3(CCN(C(=O)CNC(=O)c4cccnc4)CC3)Oc3ccccc32)cc1 | 1500 | 232 | 13 | 169 | 18 | 341
CC(C)(C)c1ccc(CN2CCC3(CCN(C(=O)CNC(=O)c4ccco4)CC3)Oc3ccccc32)cc1 | 19 | – | – | – | – | –
O=C(NCC(=O)N1CCC2(CC1)CCN(Cc1cccc(C(F)(F)F)c1)c1ccccc1O2)c1ccco1 | 380 | – | – | – | – | –
O=C(NCC(=O)N1CCC2(CC1)CCN(Cc1cccc(C(F)(F)F)c1)c1ccccc1O2)c1ccccc1 | 2600 | – | – | – | – | –
CC(=O)NCC(=O)N1CCC2(CC1)CCN(Cc1ccc(C)cc1)c1ccccc1O2 | 1100 | – | – | – | – | –
CCc1ccc(CN2CCC3(CCN(C(=O)CNC(C)=O)CC3)Oc3ccccc32)cc1 | 57 | < 100 | – | 579 | 19 | 1288
CC(=O)NCC(=O)N1CCC2(CC1)CCN(CCc1ccc(C(C)C)cc1)c1ccccc1O2 | 42 | 1660 | 17 | 875 | 100 | 2608
